Source: PubChem (The Scripps Research Institute Molecular Screening Center)
The list is not random: actives were taken first. Their share in the collection is about 1.9%.
LEDGF integ inh = blockers of LEDGF/p75-dependent integrase strand transfer – biochemical, TR-FRET, high throughput, primary screen. HIV-1 integrase (with human LEDGF/p75). TR-FRET IN-LEDGF/p75 DNA integration, Eu/Cy5. inhibition, % at 3.7 µM. 370,000 tested, 0.64% active;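 active means inhibition above the screen-wide mean plus 3 SD, cut at about 13% in these data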;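 further: signal is the Cy5 over europium emission ratio at 671 and 618 nm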
Rin1-Abl PPI inh = inhibitors of Rin1-Abl protein binding, primary screen, biochemical, TR-FRET. 360,000 tested, 0.4% active. AID 588664, 2011. Tyrosine-protein kinase ABL1 (Homo sapiens) + Ras and Rab interactor 1 (Homo sapiens), …. inhibition, % at 7.35 µM; in the data active means inhibition above about 5%, passing the limit was not always enough
Target sequence (P00519 whole entry, looked up): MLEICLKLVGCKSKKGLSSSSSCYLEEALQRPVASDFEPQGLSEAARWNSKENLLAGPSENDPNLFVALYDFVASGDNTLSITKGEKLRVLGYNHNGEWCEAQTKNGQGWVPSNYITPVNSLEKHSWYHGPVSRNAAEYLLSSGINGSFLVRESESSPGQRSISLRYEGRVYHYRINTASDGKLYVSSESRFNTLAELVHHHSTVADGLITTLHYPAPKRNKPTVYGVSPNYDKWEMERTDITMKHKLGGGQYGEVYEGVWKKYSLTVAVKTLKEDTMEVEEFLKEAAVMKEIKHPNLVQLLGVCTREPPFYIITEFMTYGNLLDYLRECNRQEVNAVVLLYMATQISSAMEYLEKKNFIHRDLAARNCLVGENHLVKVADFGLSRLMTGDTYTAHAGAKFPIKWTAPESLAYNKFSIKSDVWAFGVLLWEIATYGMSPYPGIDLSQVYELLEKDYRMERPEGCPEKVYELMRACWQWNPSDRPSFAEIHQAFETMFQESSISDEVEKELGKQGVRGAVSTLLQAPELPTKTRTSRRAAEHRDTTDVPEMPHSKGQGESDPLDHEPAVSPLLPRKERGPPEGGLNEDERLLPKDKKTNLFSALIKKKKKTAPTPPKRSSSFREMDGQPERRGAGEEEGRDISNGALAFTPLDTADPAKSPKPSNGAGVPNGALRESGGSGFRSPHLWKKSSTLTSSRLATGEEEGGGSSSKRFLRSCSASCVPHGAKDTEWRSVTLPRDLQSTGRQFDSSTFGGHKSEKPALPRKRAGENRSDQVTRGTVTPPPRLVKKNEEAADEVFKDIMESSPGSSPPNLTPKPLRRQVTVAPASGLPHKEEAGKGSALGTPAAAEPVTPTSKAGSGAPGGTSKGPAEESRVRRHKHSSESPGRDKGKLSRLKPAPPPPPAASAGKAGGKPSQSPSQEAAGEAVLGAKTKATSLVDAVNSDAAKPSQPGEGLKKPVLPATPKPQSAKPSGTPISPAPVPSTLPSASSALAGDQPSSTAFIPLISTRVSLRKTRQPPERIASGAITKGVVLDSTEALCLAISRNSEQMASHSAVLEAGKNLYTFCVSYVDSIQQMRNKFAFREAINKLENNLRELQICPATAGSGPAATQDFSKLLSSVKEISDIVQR
Target sequence (Q13671 whole entry, looked up): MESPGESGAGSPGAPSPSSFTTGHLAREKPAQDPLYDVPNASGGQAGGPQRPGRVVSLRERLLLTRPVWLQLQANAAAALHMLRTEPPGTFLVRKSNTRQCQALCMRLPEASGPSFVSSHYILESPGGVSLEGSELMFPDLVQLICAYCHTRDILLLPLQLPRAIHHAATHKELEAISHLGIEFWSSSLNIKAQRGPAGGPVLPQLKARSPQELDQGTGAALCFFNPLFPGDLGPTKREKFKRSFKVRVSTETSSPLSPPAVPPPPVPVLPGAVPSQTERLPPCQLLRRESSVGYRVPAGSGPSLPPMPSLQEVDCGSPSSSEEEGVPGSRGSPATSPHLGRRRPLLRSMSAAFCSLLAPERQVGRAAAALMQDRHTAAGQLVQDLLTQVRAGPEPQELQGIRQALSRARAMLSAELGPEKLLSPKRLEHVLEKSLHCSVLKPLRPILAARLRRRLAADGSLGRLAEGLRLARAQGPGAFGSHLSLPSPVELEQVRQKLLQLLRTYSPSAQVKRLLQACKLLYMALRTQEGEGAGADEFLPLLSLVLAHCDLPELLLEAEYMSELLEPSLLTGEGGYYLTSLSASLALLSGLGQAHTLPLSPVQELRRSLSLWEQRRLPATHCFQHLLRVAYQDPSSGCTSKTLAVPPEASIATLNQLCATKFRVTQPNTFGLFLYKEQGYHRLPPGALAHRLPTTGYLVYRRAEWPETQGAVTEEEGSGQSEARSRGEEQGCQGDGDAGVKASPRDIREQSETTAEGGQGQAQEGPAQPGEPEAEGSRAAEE
MBD2 inh = inhibitors of MBD2 binding to methylated DNA, primary screen, biochemical, TR-FRET, DNA-binding domain, human | Methyl-CpG-binding domain protein 2 (Homo sapiens), Q9UBB5 | MBD2 binding to methylated oligonucleotide | inhibition, % at 4.4 µM | 370,000 tested, 0.31% active | AID 686964, 2013; in the data active means inhibition above about 13%
UHRF1 binding = UHRF1 methylated DNA binding inhibitors, primary screen, counter-screen for MBD2 inhibitor project, biochemical, TR-FRET, human UHRF1, single concentration; E3 ubiquitin-protein ligase UHRF1 (Homo sapiens), Q96T88; AID 687016, 2013; 370,000 tested, 0.75% active; UHRF1 binding to methylated oligo; inhibition, % at 4.4 µM; in the data active means inhibition above about 21%;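 further: UHRF1 SRA domain binding a hemimethylated CpG hairpin DNA probe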
TDP2 inh = human TDP2 enzyme inhibitors, primary screen, biochemical, epi absorbance, recombinant enzyme. Tyrosyl-DNA phosphodiesterase 2 (Homo sapiens), O95551. inhibition, % at 12.8 µM. T5PNP hydrolysis, p-nitrophenol absorbance 415 nm. 370,000 tested, 0.34% active;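 active means inhibition above the mean of all tested compounds plus 3 SD, set per campaign, cut at about 25% in these data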
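Read-out basis: percent inhibition. System: recombinant human TDP2. Buffer or medium: Mg2+-containing Tris-HCl buffer, pH 7.5. Repeats: single replicate. Timing: reaction 2 h, 37 °C. Benchmarks: high control without enzyme, low control DMSO plus TDP2. Probe or stimulus: 5 mM T5PNP. Doses: 12.8 µM only. Measured by: epi absorbance of p-nitrophenol freed from T5PNP by hydrolysis.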
Rin1 Abl conf = Rin1-Abl binding inhibitor retest, confirmation, biochemical, TR-FRET | shares compounds with Rin1-Abl PPI inh | purified proteins | inhibition, % at 7.35 µM | 1,300 tested, 49% active
GFP quencher = GFP fluorescence inhibitors and quenchers, artefact control for Rin1-Abl interaction inhibitor project, biochemical. shares compounds with Rin1-Abl PPI inh. inhibitors/quenchers counterscreen. inhibition, % at 6.75 µM. 1,300 tested, 8.5% active. AID 602125, 2011;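 further: ABL1-eGFP fusion protein alone without its partner RIN1-SBP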
GFP quench dose = GFP fluorescence inhibitors and quenchers, dose response, artefact control for Rin1-Abl interaction inhibitor project, biochemical. 230 tested, under 10 active. AID 602182, 2012. GFP fluorescence interference/quenching counterscreen. IC50, µM. shares compounds with Rin1-Abl PPI inh; call rule not given here;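 further: ABL1-eGFP fusion protein alone without its RIN1 binding partner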
A number is an active result; - = inactive; . = no result given. Unless noted, no stated cut-off is given here; in the data, active means inhibition above about 6.5%; inactive means the rest.

SMILES | LEDGF integ inh | Rin1-Abl PPI inh | MBD2 inh | UHRF1 binding | TDP2 inh | Rin1 Abl conf | GFP quencher | others
Cn1c(CCC(=O)Nc2ccc(N3CCOCC3)cc2)nc(=O)c2ccccc21 | - | 9.6 | - | - | - | - | -
CCCCN1CCN(C(=O)c2ccc(CNC(=O)c3cccc(Br)c3)cc2)CC1 | - | . | - | - | - | . | .
Cc1ccccc1NC(=O)[C@@H]1CC(=O)O[C@@H]1c1ccccc1 | - | . | - | - | - | . | .
CC(=O)c1c(C)cc(C)c(CSc2nnc(-c3ccco3)o2)c1C | - | 5.4 | - | - | - | - | -
CC1CCCCN1S(=O)(=O)c1ccc(C(=O)Nc2nnc(C3=COCCO3)o2)cc1 (configuration not stated) | - | 7.8 | - | - | - | - | -
Cc1cc(C)nc(SCC(=O)Nc2ccc(S(=O)(=O)N3CCCCC3)cc2)n1 | - | 6.3 | - | - | - | - | -
Cc1cc(C(=O)N/N=C/c2ccc(O)c(O)c2O)c(C)n1-c1ccccc1 | - | 20.1 | - | - | - | 10.8 | 7.8
O=C(COC(=O)c1ccc([N+](=O)[O-])cc1Cl)Nc1cccnc1Cl | - | 8.7 | - | - | - | - | -
COc1cc2cc3c(N)c(C(=O)NCc4ccco4)sc3nc2cc1OC | . | - | . | . | . | . | .
CCOC(=O)C1CCN(Cc2oc(CO)cc(=O)c2O)CC1 | - | 14.4 | - | - | - | - | -
COc1cc2c(cc1OC)C(C)N(C(=O)c1ccc(Br)o1)CC2 (configuration not stated) | - | 11 | - | - | - | - | -
COc1ccc(C(=O)NNC(=O)CCC(=O)NNC(=O)c2ccc(OC)cc2)cc1 | - | - | - | - | - | . | .
Cc1ccc(CN2CCCCC(NC(=O)c3cccc(F)c3)C2=O)cc1 (configuration not stated) | - | . | - | - | - | . | .
CN1CC=C(c2ccc(C(F)(F)F)cc2)N(c2ccc(Br)cc2)C1=O | - | . | - | - | - | . | .
C[C@H]1Cn2nncc2Cn2c3ccccc3c(=O)n21 | - | . | - | - | - | . | .
Cc1ccc(N(CC(=O)NN=C2CCN(C)CC2)S(=O)(=O)c2ccc(C)cc2)cc1 | - | - | - | - | - | . | .
OCCN1CCN(c2cnc(-c3ccsc3)cn2)CC1 | - | 6.3 | - | - | - | - | -
COc1ccc(CNC(=O)C2=C(C)C(=O)OC23CCC(C)CC3)cc1 (configuration not stated) | - | 7.4 | - | - | - | - | -
O=C(O)c1cc(C(=O)O)cc(N2C(=O)c3ccccc3C2=O)c1 | - | . | - | - | - | . | .
N#CC(=C1Nc2ccccc2N1)S(=O)(=O)c1ccccc1 | - | 9.5 | - | - | - | - | -
COc1ccc(-n2cccc2/C=C2/NC(=O)N(c3cccc(Cl)c3)C2=O)cc1 | - | - | - | - | - | . | .
COC(=O)CCCCC1SCC2NC(=O)NC21 (configuration not stated) | - | 11.9 | - | - | - | 16.1 | -
CC[C@]12c3[nH]c4ccc(OC)cc4c3CCN1C(=O)C(CC(=O)NC/C=C(\C)CCC=C(C)C)C[C@@H]2C(=O)N1CCN(C(=O)c2ccco2)CC1 (some centres not stated) | - | 11.3 | - | - | - | - | -
Cc1noc(C)c1NC(=O)Nc1ccc2c(c1)C(=O)N([C@H](C)CO)C[C@H](C)[C@@H](CN(C)S(=O)(=O)c1ccccc1)O2 | - | 9.2 | - | - | - | - | -
